Measured values from different studies.
Each line is one published result; the experiments were not run side by side.
Target: Maternal embryonic leucine zipper kinase (MELK, Homo sapiens, UniProt Q14680)

CCOC(=O)c1cc2cc(-c3cc(C(=O)NCc4ccc(C(=O)O)cc4)nn3C)ccc2[nH]1
remaining binding (cell-free assay, competition with immobilised ligand; 0.1 µM): 100%

CNC(=O)c1cc(Oc2ccc(NC(=O)Nc3ccc(Cl)c(C(F)(F)F)c3)cc2)ccn1
inhibition (enzyme activity, inhibitor; 10 µM): 13%

C[C@H](c1cccc(C#N)c1)n1cc(Cl)cc(C(N)=O)c1=N
remaining binding (cell-free assay, competition with immobilised ligand; 1 µM): 74%

COc1cc(-c2cc(-c3ccc(N4CCNCC4)cc3)cnc2C)cc(OC)c1OC
inhibition (enzyme activity, inhibitor; 1 µM): 8%

FC(F)(F)Oc1cccc(-c2cnc3ccc(-c4ccncc4)nn23)c1
activity vs control (enzyme activity, inhibitor, radiometric; 5 µM): 77%

COc1ccc(COc2ccc(Cc3cnc(N)nc3N)cc2OC)cc1
remaining signal (cell-free assay; 0.5 µM): 102%

CCS(=O)(=O)c1cc2cc(C[C@@](O)(CC(C)(C)c3ccc(F)cc3C(N)=O)C(F)(F)F)[nH]c2cn1
remaining binding (cell-free assay, competition with immobilised ligand; 1 µM): 100%

COc1cc(Nc2cnc(C#N)c(O[C@H](C)CN(C)C)n2)ncc1-c1cnn(C)c1
remaining activity (enzyme activity, inhibitor, radiometric; 10 µM): 62%

Cc1ccc(Nc2nccc(N(C)c3ccc4c(C)n(C)nc4c3)n2)cc1S(N)(=O)=O
inhibition (enzyme activity, inhibitor; 10 µM): 16%

Cc1ccc(NC(=O)c2ccc(C)c(C(F)(F)F)c2)cc1C#Cc1nn(C2CCC(O)CC2)c2ncnc(N)c12 (centres unmarked)
remaining signal (cell-free assay; 10 µM): 23%

Cc1sc(C(=O)NC2COC2)cc1-n1cc(NC(=O)Nc2c(F)cccc2Cl)cn1
remaining activity (enzyme activity, inhibitor; 10 µM): 103%

Nc1nc(NC2CCCCC2)sc1C(=O)c1ccccc1
remaining activity (enzyme activity, inhibitor; 10 µM): 70%

FC(F)c1nc2ccccc2n1-c1nc(N2CCOCC2)nc(N2CCOCC2)n1
remaining activity (enzyme activity, inhibitor; 10 µM): 91%

COc1cc(-c2cn(C3CCc4c(F)cccc4N(CC(F)(F)F)C3=O)nn2)ccc1-n1cnc(C)c1 (centres unmarked)
remaining binding (cell-free assay, competition with immobilised ligand; 1 µM): 100%

CCN(CC)CCNC(=O)c1c(C)[nH]c(/C=C2\C(=O)Nc3ccc(F)cc32)c1C
inhibition (enzyme activity, inhibitor; 0.3 µM): 53%

CC(C)(C)c1nc2c(s1)c1nc(N)ncc1c1ccc(NS(=O)(=O)c3c(F)cccc3F)c(F)c12
remaining activity (enzyme activity, inhibitor, radiometric; 1 µM): 41%

Clc1ccc(Nc2nnc(Cc3ccncc3)c3ccccc23)cc1
remaining signal (cell-free assay; 0.5 µM): 83.7%

O=[N+]([O-])c1cccc2[nH]c(CNc3nc(N4CCOCC4)nc4c3ncn4-c3ccsc3)nc12
binding vs control (binding, competition with immobilised ligand; 10 µM): 47%

CC(C)(O)[C@H]1CC[C@H](Nc2ccc3ncc(-c4cccc(C(F)(F)F)c4)n3n2)CC1
remaining activity (enzyme activity, inhibitor; 1 µM): 86.3%

COc1cc2ncnc(Nc3ccc(Oc4ccccc4)c(C)c3C)c2cc1OC
inhibition (enzyme activity, inhibitor; 1 µM): 10%

Cc1cc(NC(=O)c2cccc3cc(-c4cccc5[nH]nc(N)c45)ccc23)ccc1F
activity vs control (enzyme activity, inhibitor; 0.1 µM): 93%

C[C@H](c1ccnc(Nc2nc3ccc(-c4cc(N(C)C)ncn4)cc3[nH]2)c1)N1CCN(C(=O)CC(F)(F)F)CC1
remaining binding (cell-free assay, competition with immobilised ligand; 0.1 µM): 100%

O=C1Nc2ccc(Cl)cc2C1=Cc1cc(Cl)c(O)c(Cl)c1
remaining signal (cell-free assay; 0.5 µM): 83.6%

CC(=O)Nc1c(C(C)=O)c(=O)n(C)c2nc(-c3ccc(Cl)cc3Cl)c(-c3ccc(Cl)cc3)cc12
remaining binding (cell-free assay, competition with immobilised ligand; 1 µM): 100%

CCCS(=O)(=O)Nc1ccc(F)c(C(=O)c2c[nH]c3ncc(-c4ccc(Cl)cc4)cc23)c1F
inhibition (enzyme activity, inhibitor; 1 µM): < 10%

COc1cc2ncnc(Nc3ccc(F)c(Cl)c3)c2cc1OCCCN1CCOCC1
remaining signal (cell-free assay; 0.5 µM): 77.7%

CCC(=O)N[C@H]1CC[C@@H](C(=O)N(C)c2ccc(-c3nc4ccccc4o3)cc2)C1
remaining binding (cell-free assay, competition with immobilised ligand; 1 µM): 94%

CN1CC(Oc2cnc(C#N)cc2-c2ccn3nc(NC(=O)C4CC4)cc3c2)C1
inhibition (enzyme activity, inhibitor; 1 µM): 10%

CCN(CC)c1ccc(C2=NNC(=O)CC2C)cc1[N+](=O)[O-] (centres unmarked)
remaining activity (enzyme activity, inhibitor; 10 µM): 92%

CC(C)(C)c1nc2c3cc[nH]c(=O)c3c3cc(F)ccc3c2[nH]1
remaining signal (cell-free assay; 0.5 µM): 5.23%

N#Cc1ccc(Nc2ccc3[nH]c(=O)[nH]c3c2)c(Cl)c1
remaining binding (cell-free assay, competition with immobilised ligand; 1 µM): 95%

O=C(Nc1cnn(-c2csc(C(=O)NC3COC3)c2)c1)Nc1c(F)cccc1Cl
remaining activity (enzyme activity, inhibitor; 5 µM): 61.4%
